Measurements as given in ChEMBL document CHEMBL1148435, “N,N-dialkyl-4-[(8-azabicyclo[3.2.1]-oct-3-ylidene)phenylmethyl]benzamides, potent, selective delta opioid agonists” (Bioorg Med Chem Lett, 2004).

Experiments:
[1] = target: T1, Delta-type opioid receptor (Homo sapiens, UniProt P41143); assay: Effective concentration against stimulation of [35S]GTP-gamma-S, binding in CHO cells transfected with the human opioid receptor delta 1; format: functional, cell-based
In short: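 Agonist function was read as compound-stimulated [35S]GTPγS binding in CHO cells transfected with the human δ opioid receptor. The method was adapted from one used for bradykinin receptor signal transduction.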

[2] = target: T1, Delta-type opioid receptor; assay: Binding affinity for delta opioid receptor
Mu-type opioid receptor = Mu-type opioid receptor (Homo sapiens, UniProt P35372); assay: Binding affinity for mu opioid receptor
Chain of Mu-type opioid receptor (P35372 whole entry): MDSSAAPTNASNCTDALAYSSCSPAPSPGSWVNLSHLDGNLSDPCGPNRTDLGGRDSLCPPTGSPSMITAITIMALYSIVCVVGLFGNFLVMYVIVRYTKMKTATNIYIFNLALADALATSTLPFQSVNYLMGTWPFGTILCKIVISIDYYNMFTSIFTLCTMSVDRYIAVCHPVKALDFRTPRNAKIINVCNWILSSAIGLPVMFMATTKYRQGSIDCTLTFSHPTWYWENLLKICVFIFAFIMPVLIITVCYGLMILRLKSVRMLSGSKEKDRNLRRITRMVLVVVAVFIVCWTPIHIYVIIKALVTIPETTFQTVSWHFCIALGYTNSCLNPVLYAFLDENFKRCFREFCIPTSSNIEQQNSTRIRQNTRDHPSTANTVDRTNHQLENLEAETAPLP

[3] = target: T1, Delta-type opioid receptor; assay: Efficacy relative to stimulation of [35S]GTP-gamma-S, binding by SNC80 was calculated for human delta opioid receptor; format: functional
Mus musculus = assay: Antinociceptive activity was assessed using the mouse abdominal irritant test (MAIT), at a dose of 150 uM/Kg (po); format: functional, Abdomen
In short: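 Mice were dosed orally, 15 mice per compound, in the abdominal irritant test for antinociception, and watched for convulsions.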

T1 sequence (P41143 whole entry): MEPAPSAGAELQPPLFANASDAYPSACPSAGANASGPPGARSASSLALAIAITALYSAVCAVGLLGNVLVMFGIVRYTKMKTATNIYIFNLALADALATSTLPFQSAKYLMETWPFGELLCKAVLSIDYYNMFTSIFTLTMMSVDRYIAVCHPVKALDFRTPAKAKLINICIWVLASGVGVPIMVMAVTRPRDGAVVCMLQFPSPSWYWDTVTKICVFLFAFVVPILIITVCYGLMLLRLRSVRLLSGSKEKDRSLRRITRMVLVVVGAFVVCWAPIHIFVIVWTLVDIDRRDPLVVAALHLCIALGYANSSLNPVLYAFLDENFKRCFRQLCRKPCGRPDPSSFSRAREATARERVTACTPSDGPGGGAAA

SMILES | EC50 [1] | Ki [2] | Ki (Mu-type opioid receptor) | Relative efficacy [3] | Inhibition (Mus musculus)
CC1CCCC(C)N1C(=O)c1ccc(/C(=C2\C[C@H]3CC[C@@H](C2)N3CCc2ccccc2)c2ccccc2)cc1 (stereo partly specified) | 10000 nM | 11 nM | 571 nM | – | –
CCN(CC)C(=O)c1ccc(C(=C2CC3CCC(C2)N3CCc2ccc(F)cc2)c2ccccc2)cc1 | 27 nM | 2.62 nM | 393 nM | 0.76 | 26.7%
CCN(CC)C(=O)c1ccc(C(=C2CC3CCC(C2)N3CC(=O)c2ccccc2)c2ccccc2)cc1 | 173 nM | 6.31 nM | 9640 nM | 0.68 | –
CCN(CC)C(=O)c1ccc(C(=C2CC3CCC(C2)N3CCCc2ccccc2)c2ccccc2)cc1 | 112 nM | 0.56 nM | 104 nM | 0.88 | 13.3%
CCN(CC)C(=O)c1ccc(C(=C2CC3CCC(C2)N3CCOc2ccccc2)c2ccccc2)cc1 | 623 nM | 0.38 nM | 630 nM | 0.84 | –
C=CCN1[C@@H]2CC[C@H]1C/C(=C(/c1ccccc1)c1ccc(C(=O)N(CC)CC)cc1)C2 | 177 nM | 0.32 nM | 4400 nM | 0.83 | 100%
CCN(CC)C(=O)c1ccc(C(=C2CC3CCC(C2)N3Cc2ccc3c(c2)OCO3)c2ccccc2)cc1 | 0.2 nM | 0.01 nM | 22.4 nM | – | 40%
CCCN1C2CCC1CC(=C(c1ccccc1)c1ccc(C(=O)N(CC)CC)cc1)C2 | 43 nM | 0.39 nM | 289 nM | 0.87 | 93.3%
CCN(CC)C(=O)c1ccc(/C(=C2/C[C@H]3CC[C@@H](C2)N3CCc2ccccc2)c2ccccc2)cc1 | 1390 nM | 42.1 nM | 317 nM | 0.88 | 90%
CCN(CC)C(=O)c1ccc(C(=C2CC3CCC(C2)N3)c2ccc(O)cc2)cc1 | 5 nM | 0.58 nM | 442 nM | 0.96 | 26.7%
CCN(CC)C(=O)c1ccc(C(=C2CC3CCC(C2)N3C)c2cccc(O)c2)cc1 | 3 nM | 0.6 nM | 727 nM | 0.87 | –
COCCN(CCOC)C(=O)c1ccc(C(=C2CC3CCC(C2)N3CCc2ccccc2)c2ccccc2)cc1 | 403 nM | 16.6 nM | 294 nM | 0.71 | –
CCN(CC)C(=O)c1ccc(C(=C2CC3CCC(C2)N3C)c2ccc(O)cc2)cc1 | 9 nM | 1.89 nM | 194 nM | 0.86 | –
CCN(CC)C(=O)c1ccc(C(=C2CC3CCC(C2)N3C)c2cccc(OC)c2)cc1 | 65 nM | 5.9 nM | 693 nM | 0.87 | –
CCN(CC)C(=O)c1ccc(C(=C2CC3CCC(C2)N3CCc2c[nH]c3ccccc23)c2ccccc2)cc1 | 16 nM | 3.48 nM | 337 nM | 0.91 | –
CCN(CC)C(=O)c1ccc(C(=C2CC3CCC(C2)N3C)c2ccc(OC)cc2)cc1 | 27 nM | 3.5 nM | 1500 nM | 0.85 | –

SMILES | EC50 [1] | Ki [2] | Ki (Mu-type opioid receptor) | Relative efficacy [3] | Inhibition (Mus musculus)
CCN(CCO)C(=O)c1ccc(C(=C2CC3CCC(C2)N3CCc2ccccc2)c2ccccc2)cc1 | 548 nM | 3.2 nM | 291 nM | 0.77 | –
CCN(CC)C(=O)c1ccc(/C(=C2\C[C@H]3CC[C@@H](C2)N3C)c2ccccc2)cc1 | 153 nM | 5.7 nM | 2910 nM | 0.87 | 80%
CCN(CC)C(=O)c1ccc(/C(=C2/C[C@H]3CC[C@@H](C2)N3C)c2ccccc2)cc1 | 149 nM | 4.5 nM | 9730 nM | 0.85 | 90%
CCN(CC)C(=O)c1ccc(/C(=C2\C[C@H]3CC[C@@H](C2)N3)c2ccccc2)cc1 | 1.8 nM | 0.023 nM | 855 nM | 1.02 | 86.7%
CCN(CC)C(=O)c1ccc(/C(=C2\C[C@H]3CC[C@@H](C2)N3CCc2ccccc2)c2ccccc2)cc1 | 34 nM | 0.24 nM | 72.3 nM | 0.82 | 100%
CCCN(CCC)C(=O)c1ccc(C(=C2CC3CCC(C2)N3CCc2ccccc2)c2ccccc2)cc1 | 3560 nM | 7.39 nM | 644 nM | 0.82 | –
CCN(CC)C(=O)c1ccc(C(=C2CC3CCC(C2)N3CCC2CCCCC2)c2ccccc2)cc1 | 228 nM | 1.36 nM | 451 nM | 0.92 | –
CCN(CC)C(=O)c1ccc(C(=C2CC3CCC(C2)N3CCc2ccccc2)c2cccc(OC)c2)cc1 | 218 nM | 1.36 nM | 417 nM | 0.8 | –
C=CCN1[C@@H]2CC[C@H]1C/C(=C(\c1ccccc1)c1ccc(C(=O)N(CC)CC)cc1)C2 | 0.5 nM | 0.025 nM | 322 nM | 1.05 | 100%
C=C(C)CN(CC)C(=O)c1ccc(/C(=C2\C[C@H]3CC[C@@H](C2)N3CCc2ccccc2)c2ccccc2)cc1 | 1080 nM | 2.94 nM | 229 nM | 0.9 | 33%
O=C(c1ccc(C(=C2CC3CCC(C2)N3CCc2ccccc2)c2ccccc2)cc1)N1CCOCC1 | 350 nM | 35.2 nM | 237 nM | 0.76 | –
CCN(CC)C(=O)c1ccc(/C(=C2/C[C@H]3CC[C@@H](C2)N3)c2ccccc2)cc1 | 53 nM | 0.36 nM | 2310 nM | 1 | 86.7%
O=C(c1ccc(C(=C2CC3CCC(C2)N3CCc2ccccc2)c2ccccc2)cc1)N1CCCC1 | 1460 nM | 24.1 nM | 276 nM | 0.86 | –
CCN(CC)C(=O)c1ccc(C(=C2CC3CCC(C2)N3CCc2cccs2)c2ccccc2)cc1 | 1350 nM | 13.1 nM | 1280 nM | 0.78 | –
CC(C)N(C(=O)c1ccc(C(=C2CC3CCC(C2)N3CCc2ccccc2)c2ccccc2)cc1)C(C)C | 5040 nM | 49 nM | 103 nM | 0.92 | –
